Experimental data of several laboratories.
Lines come from different studies, so protocols differ.

CC1(C)NC(=O)N(c2ccc(F)c(S(C)(=O)=O)c2)C1=O  concentration (male Swiss mouse, plasma; oral, 100 mg/kg, 1 h): 31900 ng/mL
Cc1ccc2c(c1)C(=O)[C@]1(O)CCN(c3ccc4nc(C)ccc4c3)C1=N2  concentration (mouse, plasma; intraperitoneal, 10 mg/kg, 30 min): 700 nM
NCc1cc2c(cc1F)C(=O)N(C1CCC(=O)NC1=O)C2 (stereo not shown)  concentration (male CD-1 mouse, plasma; oral, 10 mg/kg, 1 h): 81 ng/mL
CC(C)c1cc(C(=O)NCCN)c2cnn(C(C)C)c2n1  concentration (female BALB/c mouse, plasma; intraperitoneal, 50 mg/kg, 30 min): 2430 ng/mL
OCc1nc2ccc(NCc3ccc(C(F)(F)F)cc3)cc2[nH]1  concentration (male BALB/c mouse, brain; intravenous, 1 mg/kg, 6 h): 26.1 ng/g
O=C1CCC(N2Cc3cc(CO)c(F)cc3C2=O)C(=O)N1 (stereo not shown)  concentration (male CD-1 mouse, plasma; intravenous, 1 mg/kg, 2 h): 8.1 ng/mL
CN(C)C(=O)c1cc2cnc(Nc3ccc(-c4ccc5c(=O)cc(N6CCOCC6)oc5c4)cc3)nc2n1C1CCCC1  concentration (BALB/c mouse, brain; oral, 20 mg/kg, 2 h, single dose): 108 ng/g
CC1(C)NC(=O)N(c2ccc(F)c(Br)c2)C1=O  concentration (male Swiss mouse, plasma; oral, 100 mg/kg, 48 h): 1110 ng/mL
O=C1CCC(N2Cc3cc(C4CCN(Cc5ccccc5)CC4)ccc3C2=O)C(=O)N1 (stereo not shown)  concentration (male CD-1 mouse, plasma; oral, 3 mg/kg, 1 h): 235 ng/mL
Cc1nc2ccc(OCc3ccc(C(F)(F)F)cc3)cc2[nH]1  concentration (male BALB/c mouse, brain; oral, 10 mg/kg, 72 h): 2.7 ng/g
CC(C)n1ncc2c(C(=O)NCC3(C)CNC3)cc(C3CC3)nc21  concentration (female BALB/c mouse, plasma; intraperitoneal, 50 mg/kg, 1 h): 2660 ng/mL
CC(C)(C)S(=O)(=O)c1cc2c(Nc3ccc4scnc4c3)ncnc2cc1OCCOP(=O)(O)O  concentration (BALB/c mouse, plasma; oral, 10 mg/kg, 2 h): 145 ng/mL
Fc1ccc(Oc2ccc(Nc3ccc4ncc(OCC5CCNCC5)nc4c3)cc2)cc1  concentration (SCID mouse, plasma; intraperitoneal, 50 mg/kg, 24 h): 1700 nM
